In the assay the target is T1, RNF2 (Homo sapiens, UniProt Q99496).
T1 sequence (Q99496 2-336): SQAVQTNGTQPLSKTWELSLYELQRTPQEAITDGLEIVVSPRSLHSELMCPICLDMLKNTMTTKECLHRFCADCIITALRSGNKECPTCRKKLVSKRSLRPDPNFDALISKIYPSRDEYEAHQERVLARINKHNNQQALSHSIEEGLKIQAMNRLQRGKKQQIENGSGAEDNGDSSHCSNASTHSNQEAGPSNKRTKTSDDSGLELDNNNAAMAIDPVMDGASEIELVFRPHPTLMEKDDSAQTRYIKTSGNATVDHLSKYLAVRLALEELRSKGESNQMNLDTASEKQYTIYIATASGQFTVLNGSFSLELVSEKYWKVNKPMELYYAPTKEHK
Format: cell-based. The essentials:
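RNF2-PRC1 complex immunoprecipitated from PC3 cells, washed, then preincubated with test compound for 30 min at 4 °C. Products run on SDS-PAGE and immunoblotted with anti-H2A. In cells, histones acid-extracted (0.4N H2SO4) from nuclear extracts and probed for H2A/H2AUb.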

We go through 1 substance from PMC7210785 (Cancer cell, 2019).

Usually IC50 stands for the concentration that gives 50% inhibition. Regarding GW-516 [compound 4], the 50% inhibitory concentration (IC50) is around 470 nM.
